# Experiments:
# Format in all cases: functional
# Staphylococcus aureus [1] = experiment: In vitro antibacterial activity against 6538P strain of Staphylococcus aureus
# Procedure, shortened: (§1)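 MIC determined by standard agar dilution; values in μg/mL.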
# Staphylococcus aureus [2] = experiment: In vitro antibacterial activity against A5177 strain of Staphylococcus aureus; procedure, shortened: as §1
# Streptococcus pneumoniae [3] = experiment: In vitro antibacterial activity against 5649 strain of Streptococcus pneumoniae; procedure, shortened: as §1
# Streptococcus pneumoniae [4] = experiment: In vitro antibacterial activity against 5979 strain of Streptococcus pneumoniae; procedure, shortened: as §1
# Streptococcus pyogenes [5] = experiment: In vitro antibacterial activity against 930 strain of Streptococcus pyogenes; procedure, shortened: as §1
# Streptococcus pneumoniae [6] = experiment: In vitro antibacterial activity against ATCC 6303 strain of Streptococcus pneumoniae; procedure, shortened: as §1
# Streptococcus pyogenes [7] = experiment: In vitro antibacterial activity against PIU 2548 strain of Streptococcus pyogenes; procedure, shortened: as §1
# [8] = In vitro antibacterial activity against A-5278 strain of Staphylococcus aureus; conditions: Staphylococcus aureus; procedure, shortened: as §1
# Haemophilus influenzae = experiment: In vitro antibacterial activity against DILL strain of Haemophilus influenzae.; procedure, shortened: as §1
# Mus musculus [9] = experiment: Effective dose when administered orally in mice infected with Staphylococcus aureus NCTC-10649M.; conditions: po
# Procedure, shortened: (§2)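 Mice infected intraperitoneally with 1000 × LD₅₀ (S. aureus) or […] × LD₅₀ (S. pneumoniae). Compound given orally (po) or subcutaneously (sc) at 1 and 5 h post-infection. ED₅₀ expressed in mg/kg/day with 95% confidence interval.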
# Mus musculus [10] = experiment: Effective dose when administered orally in mice infected with Streptococcus pneumoniae ATCC 6303; conditions: po; procedure, shortened: as §2
# Staphylococcus aureus [11] = experiment: In vivo antibacterial activity in mice infected with Staphylococcus aureus NCTC-10649M.
# Streptococcus pneumoniae [12] = experiment: In vivo antibacterial activity in mice infected with Streptococcus pneumoniae ATCC 6303
# Mus musculus [13] = experiment: Effective dose when administered subcutaneously in mice infected with Streptococcus pneumoniae ATCC 6303; conditions: sc; procedure, shortened: as §2
# Mus musculus [14] = experiment: Effective dose when administered subcutaneously in mice infected with Staphylococcus aureus NCTC-10649M.; conditions: sc; procedure, shortened: as §2
# [15] = Streptococcus pneumoniae, ATCC 6303
MIC (Streptococcus pneumoniae [4]) [µg/mL],MIC (Streptococcus pyogenes [5]; Streptococcus pyogenes) [µg/mL],MIC (Streptococcus pyogenes [7]; Streptococcus pyogenes) [µg/mL],MIC [8] [µg/mL],MIC (Haemophilus influenzae) [µg/mL],MIC (Staphylococcus aureus [1]; Staphylococcus aureus) [µg/mL],MIC (Staphylococcus aureus [2]; Staphylococcus aureus) [µg/mL],MIC (Staphylococcus aureus [11]) [µg/mL],MIC (Streptococcus pneumoniae [3]; Streptococcus pneumoniae) [µg/mL],MIC (Streptococcus pneumoniae [6]; [15]) [µg/mL],MIC (Streptococcus pneumoniae [12]) [µg/mL],Structure (SMILES),ED50 (Mus musculus [9]) [mg/kg/day],ED50 (Mus musculus [10]) [mg/kg/day],other results
8,6.2,1.56,25,–,–,–,–,–,–,–,CC[C@H]1OC(=O)/C(C)=C/[C@H](C)[C@@H](O[C@@H]2O[C@H](C)C[C@H](N(C)C)[C@H]2O)[C@@](C)(OC)C[C@@H](C)C(=O)[C@H](C)[C@H]2N(CCc3ccc(Oc4ccccc4)cc3)C(=O)O[C@]12C (stereo in doubt; 14),–,–,MIC (Staphylococcus aureus [1]): 3.1 µg/mL; MIC (Staphylococcus aureus [2]): 3.1 µg/mL; MIC (Streptococcus pneumoniae [3]): 2 µg/mL; MIC (Streptococcus pneumoniae [6]): 1 µg/mL
16,6.2,0.39,25,16,0.39,0.39,0.39,1,0.125,0.125,CC[C@H]1OC(=O)/C(C)=C/[C@H](C)[C@@H](O[C@@H]2O[C@H](C)C[C@H](N(C)C)[C@H]2O)[C@@](C)(OC)C[C@@H](C)C(=O)[C@H](C)[C@H]2N(CCc3ccc(Br)cc3)C(=O)O[C@]12C,> 100,> 100,–
64,25,0.1,50,16,0.1,0.1,0.1,1,0.06,0.06,CC[C@H]1OC(=O)/C(C)=C/[C@H](C)[C@@H](O[C@@H]2O[C@H](C)C[C@H](N(C)C)[C@H]2O)[C@@](C)(OC)C[C@@H](C)C(=O)[C@H](C)[C@H]2N(CCc3ccc([N+](=O)[O-])cc3)C(=O)O[C@]12C,50.1,> 20,ED50 (Mus musculus [13]): > 8 mg/kg/day; ED50 (Mus musculus [14]): > 40 mg/kg/day
64,–,–,50,–,–,–,–,2,1,–,CC[C@H]1OC(=O)/C(C)=C/[C@H](C)[C@@H](O[C@@H]2O[C@H](C)C[C@H](N(C)C)[C@H]2O)[C@@](C)(OC)C[C@@H](C)C(=O)[C@H](C)[C@H]2N(CCCc3ccccc3)C(=O)O[C@]12C (stereo in doubt; 10),–,–,MIC (Staphylococcus aureus [1]): 3.1 µg/mL; MIC (Staphylococcus aureus [2]): 3.1 µg/mL; MIC (Streptococcus pyogenes [5]): 25 µg/mL; MIC (Streptococcus pyogenes [7]): 0.78 µg/mL
16,12.5,0.39,25,16,0.39,0.39,–,0.25,0.015,–,CC[C@H]1OC(=O)/C(C)=C/[C@H](C)[C@@H](O[C@@H]2O[C@H](C)C[C@H](N(C)C)[C@H]2O)[C@@](C)(OC)C[C@@H](C)C(=O)[C@H](C)[C@H]2N(CCc3ccc(C)cc3)C(=O)O[C@]12C,–,–,–

# The next lines start with the molecule.
Structure (SMILES),MIC (Streptococcus pneumoniae [4]) [µg/mL],MIC (Streptococcus pyogenes [5]; Streptococcus pyogenes) [µg/mL],MIC (Streptococcus pyogenes [7]; Streptococcus pyogenes) [µg/mL],MIC [8] [µg/mL],MIC (Haemophilus influenzae) [µg/mL],MIC (Staphylococcus aureus [1]; Staphylococcus aureus) [µg/mL],MIC (Staphylococcus aureus [2]; Staphylococcus aureus) [µg/mL],MIC (Staphylococcus aureus [11]) [µg/mL],MIC (Streptococcus pneumoniae [3]; Streptococcus pneumoniae) [µg/mL],MIC (Streptococcus pneumoniae [6]; [15]) [µg/mL],MIC (Streptococcus pneumoniae [12]) [µg/mL],ED50 (Mus musculus [9]) [mg/kg/day],ED50 (Mus musculus [10]) [mg/kg/day],other results
CC[C@H]1OC(=O)/C(C)=C/[C@H](C)[C@@H](O[C@@H]2O[C@H](C)C[C@H](N(C)C)[C@H]2O)[C@@](C)(OC)C[C@@H](C)C(=O)[C@H](C)[C@H]2N(CCCOc3ccc4ccccc4c3)C(=O)O[C@]12C,8,3.1,0.39,25,64,0.2,0.39,–,2,0.03,–,–,–,–
CC[C@H]1OC(=O)/C(C)=C/[C@H](C)[C@@H](O[C@@H]2O[C@H](C)C[C@H](N(C)C)[C@H]2O)[C@@](C)(OC)C[C@@H](C)C2=NCCN3C(=O)O[C@@]1(C)[C@H]3[C@H]2C,–,–,0.2,–,16,0.78,0.78,0.05,1,0.25,0.25,66.1,8,ED50 (Mus musculus [13]): 7.5 mg/kg/day; ED50 (Mus musculus [14]): > 40 mg/kg/day
CC[C@H]1OC(=O)[C@H](C)[C@@H](O[C@H]2C[C@@](C)(OC)[C@@H](O)[C@H](C)O2)[C@H](C)[C@@H](O[C@@H]2O[C@H](C)C[C@H](N(C)C)[C@H]2O)[C@](C)(OC)C[C@@H](C)C(=O)[C@H](C)[C@@H](O)[C@]1(C)O [CLARITHROMYCIN],–,–,–,–,–,–,–,0.03,–,–,0.004,–,–,–

# — ChEMBL document CHEMBL1131215, “Anhydrolide macrolides. 1. Synthesis and antibacterial activity of 2,3-anhydro-6-O-methyl 11,12-carbamate erythromycin A analogues” (1998)
